Test results from ChEMBL document CHEMBL5329156, “Discovery and development of novel substituted monohydrazides as potent antifungal agents” (RSC Med Chem, 2023).
In brackets after ≈: the same amount, converted by molar mass. Activity calls are given as the source filed them. The rule behind the calls is not given here.

Tests used:
Candida albicans [1] = assay: Antifungal activity against Candida albicans ATCC 10231 assessed as fungal growth inhibition by double dilution method; assay type: functional
How it was run: (§1)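 Broth microdilution after CLSI M27-A3/M38-A2 with minor changes. Single colony grown overnight in YPD at 35 °C, 200 rpm. Compound final range 0.06-31.3 µg/mL; incubated 48 h at 35 °C.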

Candida albicans [2] = assay: Antifungal activity against Candida albicans ATCC 64124 assessed as fungal growth inhibition by double dilution method; assay type: functional
How it was run: (§2)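 Broth microdilution after CLSI M27-A3/M38-A2 with minor modifications. A single colony was grown overnight in YPD at 35 °C with shaking at 200 rpm. Cells were mixed 1:1 with compound (final 0.06-31.3 µg/mL, from DMSO stocks) and incubated 48 h at 35 °C.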

Candida albicans [3] = assay: Antifungal activity against itraconazole/fluconazole susceptible Candida albicans ATCC MYA-2876 assessed as fungal growth inhibition by double dilution method; assay type: functional; how it was run: as §2
Candida albicans [4] = assay: Antifungal activity against itraconazole/fluconazole resistant Candida albicans ATCC 90819 assessed as fungal growth inhibition by double dilution method; assay type: functional; how it was run: as §2
Candida albicans [5] = assay: Antifungal activity against itraconazole/fluconazole susceptible Candida albicans ATCC MYA-2310 assessed as fungal growth inhibition by double dilution method; assay type: functional; how it was run: as §2
Candida albicans [6] = assay: Antifungal activity against itraconazole/fluconazole resistant Candida albicans ATCC MYA-1237 assessed as fungal growth inhibition by double dilution method; assay type: functional; how it was run: as §2
Candida albicans [7] = assay: Antifungal activity against itraconazole/fluconazole resistant Candida albicans ATCC MYA-1003 assessed as fungal growth inhibition by double dilution method; assay type: functional; how it was run: as §2
Nakaseomyces glabratus [8] = assay: Antifungal activity against Candida glabrata ATCC 2001 assessed as fungal growth inhibition by double dilution method; assay type: functional; how it was run: as §1
Pichia kudriavzevii [9] = assay: Antifungal activity against Pichia kudriavzevii ATCC 6258 assessed as fungal growth inhibition by double dilution method; assay type: functional; how it was run: as §1
Nakaseomyces glabratus [10] = assay: Antifungal activity against Candida glabrata ATCC 22019 assessed as fungal growth inhibition by double dilution method; assay type: functional; how it was run: as §1
[Candida] auris [11] = Antifungal activity against Candida auris AR Bank # 0384 assessed as fungal growth inhibition by double dilution method; assay type: functional; conditions: Candidozyma auris; how it was run: as §1
[Candida] auris [12] = Antifungal activity against Candida auris AR Bank # 0390 assessed as fungal growth inhibition by double dilution method; assay type: functional; conditions: Candidozyma auris; how it was run: as §1
Cryptococcus neoformans = assay: Antifungal activity against Cryptococcus neoformans ATCC MYA-895 assessed as fungal growth inhibition by double dilution method; assay type: functional; how it was run: as §1
Aspergillus terreus = assay: Antifungal activity against Aspergillus terreus ATCC MYA-3633 assessed as fungal growth inhibition by double dilution method; assay type: functional
Aspergillus fumigatus [13] = assay: Antifungal activity against Aspergillus fumigatus NRRL 163 assessed as fungal growth inhibition by double dilution method; assay type: functional
Aspergillus flavus = assay: Antifungal activity against Aspergillus flavus ATCC MYA-3631 assessed as fungal growth inhibition by double dilution method; assay type: functional
Aspergillus nidulans = assay: Antifungal activity against Aspergillus nidulans ATCC 38163 assessed as fungal growth inhibition by double dilution method; assay type: functional
Aspergillus fumigatus [14] = assay: Antifungal activity against Aspergillus fumigatus NRRL 5109 assessed as fungal growth inhibition by double dilution method; assay type: functional
Aspergillus fumigatus [15] = assay: Antifungal activity against Aspergillus fumigatus NRRL 6113 assessed as fungal growth inhibition by double dilution method; assay type: functional
[Candida] auris [16] = Antifungal activity against Candida auris AR Bank # 381 assessed as fungal growth inhibition by double dilution method; assay type: functional; conditions: Candidozyma auris; how it was run: as §1
[Candida] auris [17] = Antifungal activity against Candida auris AR Bank # 382 assessed as fungal growth inhibition by double dilution method; assay type: functional; conditions: Candidozyma auris; how it was run: as §1
[Candida] auris [18] = Antifungal activity against Candida auris AR Bank # 383 assessed as fungal growth inhibition by double dilution method; assay type: functional; conditions: Candidozyma auris; how it was run: as §1
[Candida] auris [19] = Antifungal activity against Candida auris AR Bank # 384 assessed as fungal growth inhibition by double dilution method; assay type: functional; conditions: Candidozyma auris; how it was run: as §1
[Candida] auris [20] = Antifungal activity against Candida auris AR Bank # 385 assessed as fungal growth inhibition by double dilution method; assay type: functional; conditions: Candidozyma auris; how it was run: as §1
[Candida] auris [21] = Antifungal activity against Candida auris AR Bank # 386 assessed as fungal growth inhibition by double dilution method; assay type: functional; conditions: Candidozyma auris; how it was run: as §1
[Candida] auris [22] = Antifungal activity against Candida auris AR Bank # 387 assessed as fungal growth inhibition by double dilution method; assay type: functional; conditions: Candidozyma auris; how it was run: as §1
[Candida] auris [23] = Antifungal activity against Candida auris AR Bank # 388 assessed as fungal growth inhibition by double dilution method; assay type: functional; conditions: Candidozyma auris; how it was run: as §1
[Candida] auris [24] = Antifungal activity against Candida auris AR Bank # 389 assessed as fungal growth inhibition by double dilution method; assay type: functional; conditions: Candidozyma auris; how it was run: as §1
[Candida] auris [25] = Antifungal activity against Candida auris AR Bank # 390 assessed as fungal growth inhibition by double dilution method; assay type: functional; conditions: Candidozyma auris; how it was run: as §1
Candida duobushaemulonii [26] = assay: Antifungal activity against Candida duobushaemulonii AR Bank # 391 assessed as fungal growth inhibition by double dilution method; assay type: functional; conditions: Candidozyma duobushaemuli; how it was run: as §1
Candida duobushaemulonii [27] = assay: Antifungal activity against Candida duobushaemulonii AR Bank # 392 assessed as fungal growth inhibition by double dilution method; assay type: functional; conditions: Candidozyma duobushaemuli; how it was run: as §1
[Candida] haemuloni [28] = Antifungal activity against Candida haemulonii AR Bank # 393 assessed as fungal growth inhibition by double dilution method; assay type: functional; conditions: Candidozyma haemuli; how it was run: as §1
Candida duobushaemulonii [29] = assay: Antifungal activity against Candida duobushaemulonii AR Bank # 394 assessed as fungal growth inhibition by double dilution method; assay type: functional; conditions: Candidozyma duobushaemuli; how it was run: as §1
[Candida] haemuloni [30] = Antifungal activity against Candida haemulonii AR Bank # 395 assessed as fungal growth inhibition by double dilution method; assay type: functional; conditions: Candidozyma haemuli; how it was run: as §1
Kodamaea ohmeri = assay: Antifungal activity against Kodamaea ohmeri AR Bank # 396 assessed as fungal growth inhibition by double dilution method; assay type: functional; how it was run: as §1
Pichia kudriavzevii [31] = assay: Antifungal activity against Pichia kudriavzevii AR Bank # 397 assessed as fungal growth inhibition by double dilution method; assay type: functional; how it was run: as §1
Clavispora lusitaniae = assay: Antifungal activity against Clavispora lusitaniae AR Bank # 398 assessed as fungal growth inhibition by double dilution method; assay type: functional; how it was run: as §1
Saccharomyces cerevisiae [32] = assay: Antifungal activity against Saccharomyces cerevisiae AR Bank # 399 assessed as fungal growth inhibition by double dilution method; assay type: functional; how it was run: as §1
Saccharomyces cerevisiae [33] = assay: Antifungal activity against Saccharomyces cerevisiae AR Bank # 400 assessed as fungal growth inhibition by double dilution method; assay type: functional; how it was run: as §1
J774.A1 = assay: Cytotoxicity against J774A.1 cells assessed as reduction in cell viability at 31.3 microg/ml; assay type: toxicity, cell-based; conditions: mouse, dose 31.3 µg/ml
How it was run: (§3)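 Cells in DMEM with 10% FBS and 1% Pen/Strep, seeded at 10,000 cells/well and held overnight at 37 °C, 5% CO2. Compounds added at final 31.3-0.12 µg/mL (0.05% DMSO vehicle) for 24 h. Resazurin then added for 6 h; fluorescence read at ex 560/em 590. Triton X-100 1% as positive control; values normalized to vehicle. Run in quadruplicate.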

HEK293 = assay: Cytotoxicity against human HEK-293 cells assessed as reduction in cell viability at 31.3 microg/ml; assay type: toxicity, cell-based; conditions: dose 31.3 µg/ml; how it was run: as §3
HepG2 = assay: Cytotoxicity against human HepG2 cells assessed as reduction in cell viability upto 31.3 microg/ml; assay type: toxicity, cell-based; conditions: dose < 31.3 µg/ml; how it was run: as §3
Candida albicans [34] = assay: Antibiofilm activity against Candida albicans ATCC 10231 assessed as reduction in biofilm production at 1.96 to 3.9 microg/ml by biofilm formation assay; assay type: functional, organism-based; conditions: dose 1.96-3.9 µg/ml

## O=C(NNc1cccc(F)c1)c1ccccn1
Candida albicans [1]
  MIC: ≤ 0.06 µg/mL
Candida albicans [2]
  MIC: 0.98 µg/mL (≈ 4.24 µM)
Candida albicans [3]
  MIC: 0.98 µg/mL (≈ 4.24 µM)
Candida albicans [4]
  MIC: 0.49 µg/mL (≈ 2.12 µM)
Candida albicans [5]
  MIC: 1.95 µg/mL (≈ 8.43 µM)
Candida albicans [6]
  MIC: 0.98 µg/mL (≈ 4.24 µM)
Candida albicans [7]
  MIC: 0.98 µg/mL (≈ 4.24 µM)
Nakaseomyces glabratus [8]
  MIC: 1.95 µg/mL (≈ 8.43 µM)
Pichia kudriavzevii [9]
  MIC: 0.24 µg/mL (≈ 1.04 µM)
Nakaseomyces glabratus [10]
  MIC: 1.95 µg/mL (≈ 8.43 µM)
[Candida] auris [11]
  MIC: 1.95 µg/mL (≈ 8.43 µM)
[Candida] auris [12]
  MIC: 0.24 µg/mL (≈ 1.04 µM)
Cryptococcus neoformans
  MIC: 0.12 µg/mL (≈ 0.519 µM)
Aspergillus terreus
  MIC: 1.95 µg/mL (≈ 8.43 µM)
Aspergillus fumigatus [13]
  MIC: > 31.3 µg/mL
Aspergillus flavus
  MIC: 7.8 µg/mL (≈ 33.7 µM)
Aspergillus nidulans
  MIC: 0.49 µg/mL (≈ 2.12 µM)
Aspergillus fumigatus [14]
  MIC: > 31.3 µg/mL
Aspergillus fumigatus [15]
  MIC: > 31.3 µg/mL
[Candida] auris [16]
  MIC: 0.49 µg/mL (≈ 2.12 µM)
[Candida] auris [17]
  MIC: 0.98 µg/mL (≈ 4.24 µM)
[Candida] auris [18]
  MIC: 1.95 µg/mL (≈ 8.43 µM)
[Candida] auris [19]
  MIC: 1.95 µg/mL (≈ 8.43 µM)
[Candida] auris [20]
  MIC: 0.98 µg/mL (≈ 4.24 µM)
[Candida] auris [21]
  MIC: 0.49 µg/mL (≈ 2.12 µM)
[Candida] auris [22]
  MIC: 0.49 µg/mL (≈ 2.12 µM)
[Candida] auris [23]
  MIC: 0.49 µg/mL (≈ 2.12 µM)
[Candida] auris [24]
  MIC: 0.12 µg/mL (≈ 0.519 µM)
[Candida] auris [25]
  MIC: 0.24 µg/mL (≈ 1.04 µM)
Candida duobushaemulonii [26]
  MIC: 0.49 µg/mL (≈ 2.12 µM)
Candida duobushaemulonii [27]
  MIC: 0.24 µg/mL (≈ 1.04 µM)
[Candida] haemuloni [28]
  MIC: 0.12 µg/mL (≈ 0.519 µM)
Candida duobushaemulonii [29]
  MIC: 0.49 µg/mL (≈ 2.12 µM)
[Candida] haemuloni [30]
  MIC: ≤ 0.06 µg/mL
Kodamaea ohmeri
  MIC: 0.24 µg/mL (≈ 1.04 µM)
Pichia kudriavzevii [31]
  MIC: 0.24 µg/mL (≈ 1.04 µM)
Clavispora lusitaniae
  MIC: 0.98 µg/mL (≈ 4.24 µM)
Saccharomyces cerevisiae [32]
  MIC: 1.95 µg/mL (≈ 8.43 µM)
Saccharomyces cerevisiae [33]
  MIC: 1.95 µg/mL (≈ 8.43 µM)
J774.A1
  Activity: Non-Toxic
HEK293
  Activity: Non-Toxic
HepG2
  Activity: Non-Toxic
Candida albicans [34]
  Activity: Active
